# Measurements published in the M2OR odorant receptor database.
# Tests used:
# Conditions in all cases: stereoisomer not certain
# OR51E1 (Homo sapiens) [1] = biological target: T1, OR51E1 (Homo sapiens) (UniProt Q8TCB6)
# T1 sequence (whole entry): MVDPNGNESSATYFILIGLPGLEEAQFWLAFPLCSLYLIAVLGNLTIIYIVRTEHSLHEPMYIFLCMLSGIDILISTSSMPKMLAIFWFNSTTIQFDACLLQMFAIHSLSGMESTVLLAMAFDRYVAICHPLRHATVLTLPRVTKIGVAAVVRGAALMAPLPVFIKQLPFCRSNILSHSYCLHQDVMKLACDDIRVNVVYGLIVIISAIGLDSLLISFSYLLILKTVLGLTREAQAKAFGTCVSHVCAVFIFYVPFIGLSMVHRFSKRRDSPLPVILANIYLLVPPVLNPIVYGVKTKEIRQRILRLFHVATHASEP
# How it was run: (§1)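 Assay methods differ from source to source, frequently being transient luciferase assays in mammalian cell lines. For each receptor–molecule pair, the label responsive (active) applies when the original authors judged the measured signal statistically different from baseline, and non-responsive (inactive) applies otherwise.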
# OR51E2 (Homo sapiens) = biological target: T2, OR51E2 (Homo sapiens) (UniProt Q9H255)
# T2 sequence (whole entry): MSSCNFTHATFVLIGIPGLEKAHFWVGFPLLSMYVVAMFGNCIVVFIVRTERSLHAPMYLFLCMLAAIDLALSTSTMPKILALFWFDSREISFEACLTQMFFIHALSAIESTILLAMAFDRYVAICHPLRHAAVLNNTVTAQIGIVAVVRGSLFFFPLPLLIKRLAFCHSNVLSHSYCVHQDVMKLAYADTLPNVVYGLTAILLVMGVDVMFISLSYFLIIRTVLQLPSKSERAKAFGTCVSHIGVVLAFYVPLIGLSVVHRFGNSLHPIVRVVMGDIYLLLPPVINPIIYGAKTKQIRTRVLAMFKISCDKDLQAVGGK
# How it was run: as §1
# OR51B5 (Homo sapiens) = biological target: T3, OR51B5 (Homo sapiens) (UniProt Q9H339)
# T3 sequence (whole entry): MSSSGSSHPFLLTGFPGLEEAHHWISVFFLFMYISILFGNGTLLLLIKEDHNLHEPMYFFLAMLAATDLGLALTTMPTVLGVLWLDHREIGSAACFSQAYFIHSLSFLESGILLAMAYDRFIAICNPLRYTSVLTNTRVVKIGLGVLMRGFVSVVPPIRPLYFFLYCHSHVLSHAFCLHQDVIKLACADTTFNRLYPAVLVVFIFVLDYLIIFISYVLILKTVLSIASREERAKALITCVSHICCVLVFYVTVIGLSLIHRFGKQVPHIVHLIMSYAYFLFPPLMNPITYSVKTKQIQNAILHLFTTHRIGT
# How it was run: as §1
# OR4P4 (Homo sapiens) = OR4P4 (Homo sapiens) (UniProt Q8NGL7)
# Sequence of OR4P4 (Homo sapiens) (Q8NGL7 whole entry): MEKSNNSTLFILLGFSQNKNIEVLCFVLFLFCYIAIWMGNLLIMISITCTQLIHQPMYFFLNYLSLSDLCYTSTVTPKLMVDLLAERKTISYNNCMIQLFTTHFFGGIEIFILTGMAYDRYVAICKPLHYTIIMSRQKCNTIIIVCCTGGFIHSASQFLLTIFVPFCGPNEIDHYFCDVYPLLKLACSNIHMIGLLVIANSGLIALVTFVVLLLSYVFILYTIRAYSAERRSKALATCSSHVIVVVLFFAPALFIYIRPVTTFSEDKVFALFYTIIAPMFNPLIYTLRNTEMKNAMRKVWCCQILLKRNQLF
# How it was run: as §1
# OR4Q2 (Homo sapiens) = OR4Q2 (Homo sapiens) (UniProt P0C623)
# Sequence of OR4Q2 (Homo sapiens) (P0C623 as listed by the source): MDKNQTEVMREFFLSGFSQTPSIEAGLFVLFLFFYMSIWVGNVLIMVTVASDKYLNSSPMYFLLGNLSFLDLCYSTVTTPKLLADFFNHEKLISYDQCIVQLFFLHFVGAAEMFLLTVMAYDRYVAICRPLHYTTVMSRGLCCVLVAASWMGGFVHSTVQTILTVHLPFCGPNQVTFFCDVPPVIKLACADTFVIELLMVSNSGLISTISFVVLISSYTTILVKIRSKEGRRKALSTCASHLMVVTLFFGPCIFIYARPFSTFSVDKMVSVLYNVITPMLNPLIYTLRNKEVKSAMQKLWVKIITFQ
# How it was run: as §1
# OR4Q3 (Homo sapiens) = biological target: T4, OR4Q3 (Homo sapiens) (UniProt Q8NH05)
# T4 sequence (whole entry): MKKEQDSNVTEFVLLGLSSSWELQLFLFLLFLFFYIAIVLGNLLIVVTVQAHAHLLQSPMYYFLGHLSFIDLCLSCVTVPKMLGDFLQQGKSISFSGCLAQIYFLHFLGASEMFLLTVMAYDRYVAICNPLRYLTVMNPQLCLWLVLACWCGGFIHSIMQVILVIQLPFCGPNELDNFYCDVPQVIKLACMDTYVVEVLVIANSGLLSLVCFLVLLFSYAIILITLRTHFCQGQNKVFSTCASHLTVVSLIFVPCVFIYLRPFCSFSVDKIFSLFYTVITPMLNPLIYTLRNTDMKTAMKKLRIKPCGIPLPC
# How it was run: as §1
# OR4S1 (Homo sapiens) = OR4S1 (Homo sapiens) (UniProt Q8NGB4)
# Sequence of OR4S1 (Homo sapiens) (Q8NGB4 whole entry): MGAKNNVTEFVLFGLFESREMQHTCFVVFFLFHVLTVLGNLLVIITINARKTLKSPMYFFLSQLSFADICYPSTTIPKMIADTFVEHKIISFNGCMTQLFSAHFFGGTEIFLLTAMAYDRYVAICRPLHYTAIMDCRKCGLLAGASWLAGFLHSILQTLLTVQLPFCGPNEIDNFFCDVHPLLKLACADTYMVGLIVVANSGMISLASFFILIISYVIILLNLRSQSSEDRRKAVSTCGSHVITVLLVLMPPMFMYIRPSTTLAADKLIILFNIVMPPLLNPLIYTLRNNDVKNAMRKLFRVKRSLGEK
# How it was run: as §1
# OR4S2 (Homo sapiens) = OR4S2 (Homo sapiens) (UniProt Q8NH73)
# Sequence of OR4S2 (Homo sapiens) (Q8NH73 whole entry): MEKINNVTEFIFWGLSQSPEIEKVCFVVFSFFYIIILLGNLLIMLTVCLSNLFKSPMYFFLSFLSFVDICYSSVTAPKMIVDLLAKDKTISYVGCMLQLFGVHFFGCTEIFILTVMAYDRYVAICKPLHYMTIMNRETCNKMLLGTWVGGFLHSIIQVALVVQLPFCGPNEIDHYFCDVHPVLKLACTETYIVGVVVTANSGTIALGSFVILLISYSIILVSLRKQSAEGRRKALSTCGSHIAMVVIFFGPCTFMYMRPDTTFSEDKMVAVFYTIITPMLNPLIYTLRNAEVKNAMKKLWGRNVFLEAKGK
# How it was run: as §1
# OR4X1 (Homo sapiens) = OR4X1 (Homo sapiens) (UniProt Q8NH49)
# Sequence of OR4X1 (Homo sapiens) (Q8NH49 whole entry): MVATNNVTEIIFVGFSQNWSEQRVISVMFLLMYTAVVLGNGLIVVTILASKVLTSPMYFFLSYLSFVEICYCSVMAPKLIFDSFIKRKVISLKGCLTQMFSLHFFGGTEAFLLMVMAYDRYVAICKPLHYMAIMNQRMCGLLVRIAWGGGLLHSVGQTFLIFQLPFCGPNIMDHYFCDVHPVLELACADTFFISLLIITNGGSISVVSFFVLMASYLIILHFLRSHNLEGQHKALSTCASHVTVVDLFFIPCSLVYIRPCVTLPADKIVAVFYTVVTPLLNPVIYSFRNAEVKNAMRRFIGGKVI
# How it was run: as §1
# OR4X2 (Homo sapiens) = OR4X2 (Homo sapiens) (UniProt Q8NGF9)
# Sequence of OR4X2 (Homo sapiens) (Q8NGF9 whole entry): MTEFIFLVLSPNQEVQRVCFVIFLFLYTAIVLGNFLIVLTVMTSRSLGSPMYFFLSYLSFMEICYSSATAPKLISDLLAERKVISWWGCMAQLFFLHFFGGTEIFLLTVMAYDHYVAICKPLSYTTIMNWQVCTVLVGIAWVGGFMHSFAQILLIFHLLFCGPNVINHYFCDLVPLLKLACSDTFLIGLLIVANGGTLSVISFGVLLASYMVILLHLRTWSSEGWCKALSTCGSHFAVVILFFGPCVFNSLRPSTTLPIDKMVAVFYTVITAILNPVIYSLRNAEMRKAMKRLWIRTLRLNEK
# How it was run: as §1
# OR51A2 (Homo sapiens) = OR51A2 (Homo sapiens) (UniProt Q8NGJ7)
# Sequence of OR51A2 (Homo sapiens) (Q8NGJ7 whole entry): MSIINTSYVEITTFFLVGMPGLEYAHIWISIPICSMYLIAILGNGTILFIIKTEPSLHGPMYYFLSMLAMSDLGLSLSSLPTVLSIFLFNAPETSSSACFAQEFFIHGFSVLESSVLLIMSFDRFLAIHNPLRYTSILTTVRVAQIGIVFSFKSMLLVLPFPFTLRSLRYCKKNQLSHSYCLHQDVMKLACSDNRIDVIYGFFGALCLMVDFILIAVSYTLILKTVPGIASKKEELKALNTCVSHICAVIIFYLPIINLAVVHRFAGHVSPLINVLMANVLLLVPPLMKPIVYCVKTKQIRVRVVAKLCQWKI
# How it was run: as §1
# OR51A4 (Homo sapiens) = OR51A4 (Homo sapiens) (UniProt Q8NGJ6)
# Sequence of OR51A4 (Homo sapiens) (Q8NGJ6 whole entry): as the sequence (Q8NGJ7 whole entry) above, with G59E, T94I, S97N, S167N, P227L, E235Q, G267R, M288T, K289N, W311R counted along it
# How it was run: as §1
# OR51A7 (Homo sapiens) = OR51A7 (Homo sapiens) (UniProt Q8NH64)
# Sequence of OR51A7 (Homo sapiens) (Q8NH64 whole entry): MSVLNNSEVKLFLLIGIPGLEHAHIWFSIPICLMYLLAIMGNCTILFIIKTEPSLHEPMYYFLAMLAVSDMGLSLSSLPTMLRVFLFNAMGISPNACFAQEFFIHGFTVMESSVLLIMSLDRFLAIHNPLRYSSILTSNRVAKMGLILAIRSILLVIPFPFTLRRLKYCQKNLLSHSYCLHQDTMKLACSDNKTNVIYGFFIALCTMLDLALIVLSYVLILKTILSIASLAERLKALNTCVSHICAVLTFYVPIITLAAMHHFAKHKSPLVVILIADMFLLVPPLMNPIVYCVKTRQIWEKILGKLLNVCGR
# How it was run: as §1
# OR51B2 (Homo sapiens) = OR51B2 (Homo sapiens) (UniProt Q9Y5P1)
# Sequence of OR51B2 (Homo sapiens) (Q9Y5P1 whole entry): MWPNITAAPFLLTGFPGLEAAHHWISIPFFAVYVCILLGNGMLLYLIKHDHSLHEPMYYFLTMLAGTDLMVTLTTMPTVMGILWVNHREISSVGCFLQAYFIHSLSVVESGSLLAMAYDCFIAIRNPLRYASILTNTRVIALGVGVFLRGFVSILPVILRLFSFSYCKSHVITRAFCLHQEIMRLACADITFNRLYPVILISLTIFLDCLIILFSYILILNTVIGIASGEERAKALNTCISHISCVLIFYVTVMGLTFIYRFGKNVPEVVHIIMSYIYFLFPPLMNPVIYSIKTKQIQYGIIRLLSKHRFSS
# How it was run: as §1
# OR51B4 (Homo sapiens) = OR51B4 (Homo sapiens) (UniProt Q9Y5P0)
# Sequence of OR51B4 (Homo sapiens) (Q9Y5P0 whole entry): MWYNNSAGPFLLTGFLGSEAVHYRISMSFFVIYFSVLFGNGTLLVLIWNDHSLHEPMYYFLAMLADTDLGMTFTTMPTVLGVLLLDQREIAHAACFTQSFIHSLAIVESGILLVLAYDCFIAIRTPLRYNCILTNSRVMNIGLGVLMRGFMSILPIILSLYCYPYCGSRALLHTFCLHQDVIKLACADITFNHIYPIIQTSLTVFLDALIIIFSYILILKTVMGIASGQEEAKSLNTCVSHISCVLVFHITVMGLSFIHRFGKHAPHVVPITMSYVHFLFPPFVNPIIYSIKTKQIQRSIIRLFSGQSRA
# How it was run: as §1
# OR51B6 (Homo sapiens) = OR51B6 (Homo sapiens) (UniProt Q9H340)
# Sequence of OR51B6 (Homo sapiens) (Q9H340 whole entry): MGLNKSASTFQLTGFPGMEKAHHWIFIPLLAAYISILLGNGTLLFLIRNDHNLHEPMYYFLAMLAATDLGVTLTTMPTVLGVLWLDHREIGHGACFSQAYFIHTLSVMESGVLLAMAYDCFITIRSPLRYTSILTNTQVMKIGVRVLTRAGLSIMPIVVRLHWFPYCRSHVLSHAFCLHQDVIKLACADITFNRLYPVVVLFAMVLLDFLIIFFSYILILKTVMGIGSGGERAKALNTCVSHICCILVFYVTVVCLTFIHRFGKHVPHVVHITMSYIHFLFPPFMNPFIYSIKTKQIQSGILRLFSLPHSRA
# How it was run: as §1
# OR51D1 (Homo sapiens) = OR51D1 (Homo sapiens) (UniProt Q8NGF3)
# Sequence of OR51D1 (Homo sapiens) (Q8NGF3 whole entry): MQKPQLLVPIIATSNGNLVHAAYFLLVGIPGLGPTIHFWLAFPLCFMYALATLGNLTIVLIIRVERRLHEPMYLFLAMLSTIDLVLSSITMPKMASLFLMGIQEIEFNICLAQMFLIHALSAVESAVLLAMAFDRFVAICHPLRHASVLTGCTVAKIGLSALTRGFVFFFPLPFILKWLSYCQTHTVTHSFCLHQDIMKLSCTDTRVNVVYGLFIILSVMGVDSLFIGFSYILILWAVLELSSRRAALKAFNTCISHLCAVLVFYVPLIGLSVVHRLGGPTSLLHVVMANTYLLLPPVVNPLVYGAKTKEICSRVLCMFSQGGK
# How it was run: as §1
# OR4Q3 T135A = tested on: OR4Q3 T135A
# Sequence of OR4Q3 T135A (as listed by the source, stated change not applied): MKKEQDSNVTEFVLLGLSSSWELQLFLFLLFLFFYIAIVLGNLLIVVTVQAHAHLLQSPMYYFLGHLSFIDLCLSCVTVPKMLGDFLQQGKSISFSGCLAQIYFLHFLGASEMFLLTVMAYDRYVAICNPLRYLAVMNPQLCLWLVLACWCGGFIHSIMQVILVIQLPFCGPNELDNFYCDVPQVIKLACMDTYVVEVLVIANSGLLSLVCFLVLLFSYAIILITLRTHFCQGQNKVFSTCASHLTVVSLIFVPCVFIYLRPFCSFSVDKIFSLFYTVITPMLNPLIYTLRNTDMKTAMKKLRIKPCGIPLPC
# How it was run: as §1
# OR51E1 (Homo sapiens) [2] = biological target: OR51E1 (Homo sapiens) (UniProt Q8TCB6); remark: listed apart in the source
# How it was run: as §1
# Target sequence in this assay (Q8TCB6 whole entry): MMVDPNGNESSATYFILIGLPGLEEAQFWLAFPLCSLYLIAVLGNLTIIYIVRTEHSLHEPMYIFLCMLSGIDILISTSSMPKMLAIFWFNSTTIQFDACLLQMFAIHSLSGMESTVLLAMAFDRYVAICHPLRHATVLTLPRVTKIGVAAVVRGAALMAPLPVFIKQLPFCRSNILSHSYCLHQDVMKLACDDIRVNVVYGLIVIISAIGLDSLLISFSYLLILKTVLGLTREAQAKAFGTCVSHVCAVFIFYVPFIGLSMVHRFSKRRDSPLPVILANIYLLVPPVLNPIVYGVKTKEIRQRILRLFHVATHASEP
# OR4Q3 = tested on: OR4Q3
# Sequence of OR4Q3 (as listed by the source): as the sequence (as listed by the source, stated change not applied) above, with A135T, F238L counted along it
# How it was run: as §1
smiles,measurement,setting,value
O=c1cc(O)c2ccccc2o1,odorant receptor agonist call,OR51E1 (Homo sapiens) [1],inactive
same,odorant receptor agonist call,OR51E2 (Homo sapiens),inactive
C=CCc1ccccc1,odorant receptor agonist call,OR51E1 (Homo sapiens) [1],inactive
same,odorant receptor agonist call,OR51E2 (Homo sapiens),inactive
COc1ccc(C=O)cc1,odorant receptor agonist call,OR51B5 (Homo sapiens),inactive
Cc1c([N+](=O)[O-])c(C)c([N+](=O)[O-])c(C(C)(C)C)c1[N+](=O)[O-],odorant receptor agonist call,OR4P4 (Homo sapiens),inactive
same,odorant receptor agonist call,OR4Q2 (Homo sapiens),inactive
same,odorant receptor agonist call,OR4Q3 (Homo sapiens),inactive
same,odorant receptor agonist call,OR4S1 (Homo sapiens),inactive
same,odorant receptor agonist call,OR4S2 (Homo sapiens),inactive
same,odorant receptor agonist call,OR4X1 (Homo sapiens),inactive
same,odorant receptor agonist call,OR4X2 (Homo sapiens),inactive
same,odorant receptor agonist call,OR51A2 (Homo sapiens),inactive
same,odorant receptor agonist call,OR51A4 (Homo sapiens),inactive
same,odorant receptor agonist call,OR51A7 (Homo sapiens),inactive
same,odorant receptor agonist call,OR51B2 (Homo sapiens),inactive
same,odorant receptor agonist call,OR51B4 (Homo sapiens),inactive
same,odorant receptor agonist call,OR51B5 (Homo sapiens),inactive
same,odorant receptor agonist call,OR51B6 (Homo sapiens),inactive
same,odorant receptor agonist call,OR51D1 (Homo sapiens),inactive
same,odorant receptor agonist call,OR51E2 (Homo sapiens),inactive
C=CCOC(=O)Cc1ccccc1,odorant receptor agonist call,OR4P4 (Homo sapiens),inactive
same,odorant receptor agonist call,OR4Q3 (Homo sapiens),inactive
same,odorant receptor agonist call,OR4Q3 T135A,inactive
same,odorant receptor agonist call,OR4S1 (Homo sapiens),inactive
same,odorant receptor agonist call,OR4S2 (Homo sapiens),inactive
same,odorant receptor agonist call,OR4X1 (Homo sapiens),inactive
same,odorant receptor agonist call,OR4X2 (Homo sapiens),inactive
same,odorant receptor agonist call,OR51A2 (Homo sapiens),inactive
same,odorant receptor agonist call,OR51A4 (Homo sapiens),inactive
same,odorant receptor agonist call,OR51A7 (Homo sapiens),inactive
same,odorant receptor agonist call,OR51B2 (Homo sapiens),inactive
same,odorant receptor agonist call,OR51B4 (Homo sapiens),inactive
same,odorant receptor agonist call,OR51B5 (Homo sapiens),inactive
same,odorant receptor agonist call,OR51B6 (Homo sapiens),inactive
same,odorant receptor agonist call,OR51D1 (Homo sapiens),inactive
same,odorant receptor agonist call,OR51E1 (Homo sapiens) [2],inactive
same,odorant receptor agonist call,OR51E1 (Homo sapiens) [1],inactive
same,odorant receptor agonist call,OR51E2 (Homo sapiens),inactive
Cc1cccc(C)c1,odorant receptor agonist call,OR51B5 (Homo sapiens),inactive
CCCCOC(=O)c1ccccc1N,odorant receptor agonist call,OR4Q3 (Homo sapiens),active
same,odorant receptor agonist call,OR4Q3,inactive
CCC1CCC(=O)O1 (centres undefined),odorant receptor agonist call,OR51E1 (Homo sapiens) [1],inactive
same,odorant receptor agonist call,OR51E2 (Homo sapiens),inactive
